The source made the active and inactive calls. The rule behind the calls is not given here.

Type in all cases: functional
In assay [1] the test system is L1210. Briefly: Chemotherapeutic index, ratio of antileukemic activity against mouse L1210 cells allografted in BDF1 mouse assessed as concentration required to give maximum increase in life span administered as continuous injection to antileukemic activity against mouse L1210 cells allografted in BDF1 mouse assessed as concentration required to increase 40% life span administered as continuous injection. Put shortly:
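Chemotherapeutic index was taken as OD/MED on the chronic schedule (QD days 1-12) in BDF1 mice bearing 10⁵ i.p.-inoculated L-1210 cells. OD is the dose giving maximum increase in life span; MED is the dose giving 40% ILS versus controls. Compounds were given in DMSO diluted with saline.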

Assay [2] has as its system L1210. The assay can be described thus: Antileukemic activity against mouse L1210 cells allografted in BDF1 mouse assessed as concentration required to increase 40% life span administered as continuous injection. Conditions: read-out: MED. An outline of the steps: (§1)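 Chronic schedule: 10⁵ L-1210 cells given i.p. to BDF1 mice, then treatment once daily on days 1-12 with compound in DMSO diluted with sterile saline. Life span was compared with controls. MED is the dose giving 40% increase in life span; OD is the dose giving maximum ILS.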

The subject of assay [3] is L1210. Briefly: Antileukemic activity against mouse L1210 cells allografted in BDF1 mouse assessed as concentration required to give maximum increase in life span administered as continuous injection. An outline of the steps: as §1
Assay [4] deals with L1210. The assay can be described thus: Antileukemic activity against mouse L1210 cells allografted in BDF1 mouse assessed as concentration required to increase 40% life span administered for 1 day. An outline of the steps: (§2)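 Single-injection schedule: BDF1 mice received 10⁵ L-1210 cells i.p. and one dose on day 1 only, with compound dissolved in DMSO and made up in sterile saline. Survival was compared with controls. MED is the dose yielding 40% ILS; OD is the dose yielding maximal ILS.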

Assay [5] has as its system L1210. Briefly: Antileukemic activity against mouse L1210 cells allografted in BDF1 mouse assessed as concentration required to give maximum increase in life span administered for 1 day. An outline of the steps: as §2
Assay [6] concerns L1210. The assay can be described thus: Antileukemic activity against mouse L1210 cells allografted in BDF1 mouse assessed as concentration required to increase 40% life span administered as qd for 12 days. An outline of the steps:
as §1

Assay [7] concerns L1210. The assay can be described thus: Antileukemic activity against mouse L1210 cells allografted in BDF1 mouse. An outline of the steps:
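BDF1 mice inoculated intraperitoneally with 10⁵ L-1210 cells. Compounds were dissolved in dimethyl sulfoxide and diluted with sterile physiological saline for injection. Dosing was either chronic (QD days 1-12) or a single injection on day 1. Read-out was increase in life span (ILS) relative to untreated controls.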

`O=C1C=C(N2CC2)C(=O)C(N2CC2)=C1N1CC1` [TRIAZIQUONE]: in the assay on L1210 [1], the TI is 1.8. For the same molecule, in the assay with L1210 [2], the minimal effective dose worked out at 0.082 mg/kg. Further, the Activity in the assay on L1210 [3] turned out to be 0.15 mg/kg.

Consider `CCOC(COC(N)=O)C1=C(N2CC2)C(=O)C(CC)=C(N2CC2)C1=O` (stereo unspecified), for which the “log(1/C)” value with L1210 [4] turned out to be 5.4.

Regarding `CC1=C(N2CC2)C(=O)C(CCC(=O)N(C)C)=C(N2CC2)C1=O`, the “log(1/C)” value in the assay with L1210 [4] was found to be 5.09; with L1210 [5], 4.84.

For `CCCC1=C(N2CC2)C(=O)C(CCOC(N)=O)=C(N2CC2)C1=O`, the “log(1/C)” value in the assay on L1210 [4] stood at 4.9.

In the case of `O=C1C(CCO)=C(N2CC2)C(=O)C(CCO)=C1N1CC1`, the “log(1/C)” value in the assay on L1210 [5] is on record as 5.6.

For the molecule `CO[C@@]12[C@H](COC(N)=O)C3=C(C(=O)C(C)=C(N)C3=O)N1C[C@@H]1N[C@@H]12` [MITOMYCIN], in the assay with L1210 [1], the TI is on record as 2.2. Further, in the assay with L1210 [2], the minimal effective dose stood at 0.9 mg/kg. For the same molecule, the Activity with L1210 [3] is 2 mg/kg.

Take `COC(CO)C1=C(N2CC2)C(=O)C(C)=C(N2CC2)C1=O` (stereo unspecified): the “log(1/C)” value with L1210 [6] amounted to 6.9.

With `CC1=C(N2CC2)C(=O)C(C(C)C)=C(N2CC2)C1=O`, the “log(1/C)” value in the assay with L1210 [6] amounted to 5.6.

Turning to `COC(CO[C@@H]1O[C@H](COC(C)=O)[C@@H](OC(C)=O)[C@H](OC(C)=O)[C@H]1OC(C)=O)C1=C(N2CC2)C(=O)C(C)=C(N2CC2)C1=O` (stereo partly specified), the outcome in the assay with L1210 [7] was Active.

Take `COC(CO)C1=C(N2CC2)C(=O)C(C(CO)OC)=C(N2CC2)C1=O` (stereo unspecified): the outcome with L1210 [7] was Active.

As to `CC1=C(N2CC2)C(=O)C(CCCc2ccccc2)=C(N2CC2)C1=O`, in the assay with L1210 [5], the “log(1/C)” value was found to be 3.6.

`COC(COC(N)=O)C1=C(N2CC2)C(=O)C(C)=C(N2CC2)C1=O` (stereo unspecified) [CARBOQUONE]: in the assay with L1210 [1], the TI came to 5.4. Besides, the minimal effective dose with L1210 [2] worked out at 0.13 mg/kg. Further, in the assay on L1210 [3], the Activity was found to be 0.7 mg/kg.

Take `CCC(COC(N)=O)C1=C(N2CC2)C(=O)C(C)=C(N2CC2)C1=O` (stereo unspecified): the “log(1/C)” value with L1210 [5] is reported as 5.2.

For the molecule `COC(COC(N)=O)C1=C(N2CC2)C(=O)C(C(COC(N)=O)OC)=C(N2CC2)C1=O` (stereo unspecified), the outcome in the assay with L1210 [7] was Active.

Source of the values: ChEMBL document CHEMBL3243988, “Quantitative structure-activity relationships in 2,5-bis(1-aziridinyl)-p-benzoquinone derivatives against leukemia L-1210” (1979).
